Laboratory results reported in ChEMBL document CHEMBL1156205, “Synthesis and antibacterial activity of new 9-O-arylpropenyloxime ketolides” (2010).
Values after ≈ are worked out from the molar mass of the structure shown.

Assays:
Type in all cases: functional
Streptococcus pneumoniae [1] = experiment: Antibacterial activity against penicillin intermediate-resistant Streptococcus pneumoniae isolate I1 by agar dilution method
In short: (§1)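 MIC determined by agar dilution on Mueller–Hinton agar against clinically isolated penicillin-intermediate-resistant S. pneumoniae.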

Staphylococcus aureus [2] = experiment: Antibacterial activity against methicillin-susceptible Staphylococcus aureus ATCC 29213 by agar dilution method
In short: (§2)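 MIC determined by agar dilution on Mueller–Hinton agar against reference strains.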

Staphylococcus aureus [3] = experiment: Antibacterial activity against methicillin-resistant Staphylococcus aureus 1 by agar dilution method
In short: (§3)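 MIC determined by agar dilution on Mueller–Hinton agar against clinical strains of methicillin-resistant S. aureus.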

Staphylococcus aureus [4] = experiment: Antibacterial activity against methicillin-resistant Staphylococcus aureus 2 by agar dilution method; in short: as §3
Staphylococcus aureus [5] = experiment: Antibacterial activity against methicillin-resistant Staphylococcus aureus 3 by agar dilution method; in short: as §3
Staphylococcus aureus [6] = experiment: Antibacterial activity against methicillin-susceptible Staphylococcus aureus isolate 1 by agar dilution method
In short: (§4)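 MIC determined by agar dilution on Mueller–Hinton agar against clinically isolated methicillin-susceptible S. aureus.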

Staphylococcus aureus [7] = experiment: Antibacterial activity against methicillin-susceptible Staphylococcus aureus isolate 2 by agar dilution method; in short: as §4
Staphylococcus aureus [8] = experiment: Antibacterial activity against methicillin-susceptible Staphylococcus aureus isolate 3 by agar dilution method; in short: as §4
Streptococcus pneumoniae [9] = experiment: Antibacterial activity against Streptococcus pneumoniae ATCC 49619 by agar dilution method; details: ATCC49619; in short: as §2
Streptococcus pneumoniae [10] = experiment: Antibacterial activity against penicillin intermediate-resistant Streptococcus pneumoniae isolate I2 by agar dilution method; in short: as §1
Streptococcus pneumoniae [11] = experiment: Antibacterial activity against penicillin intermediate-resistant Streptococcus pneumoniae isolate I3 by agar dilution method; in short: as §1
Streptococcus pneumoniae [12] = experiment: Antibacterial activity against penicillin-susceptible Streptococcus pneumoniae isolate S1 by agar dilution method
In short: (§5)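 MIC measured by agar dilution on Mueller–Hinton agar. Strains were a reference culture and clinically isolated strains. The pneumococcal isolates were penicillin-susceptible clinical isolates.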

Streptococcus pneumoniae [13] = experiment: Antibacterial activity against penicillin-susceptible Streptococcus pneumoniae isolate S2 by agar dilution method; in short: as §5
Streptococcus pyogenes [14] = experiment: Antibacterial activity against Streptococcus pyogenes ATCC 8668 by agar dilution method; in short: as §5
Streptococcus pyogenes [15] = experiment: Antibacterial activity against Streptococcus pyogenes isolate 1 by agar dilution method; in short: as §5
Streptococcus pyogenes [16] = experiment: Antibacterial activity against Streptococcus pyogenes isolate 2 by agar dilution method; in short: as §5
Streptococcus pyogenes [17] = experiment: Antibacterial activity against Streptococcus pyogenes isolate 3 by agar dilution method; in short: as §5

SMILES	MIC (Streptococcus pneumoniae [1]) [µg/mL]	MIC (Staphylococcus aureus [2]) [µg/mL]	MIC (Staphylococcus aureus [3]) [µg/mL]	MIC (Staphylococcus aureus [4]) [µg/mL]	MIC (Staphylococcus aureus [5]) [µg/mL]	MIC (Staphylococcus aureus [6]) [µg/mL]	MIC (Staphylococcus aureus [7]) [µg/mL]	MIC (Staphylococcus aureus [8]) [µg/mL]	MIC (Streptococcus pneumoniae [9]) [µg/mL]	MIC (Streptococcus pneumoniae [10]) [µg/mL]	MIC (Streptococcus pneumoniae [11]) [µg/mL]	MIC (Streptococcus pneumoniae [12]) [µg/mL]	MIC (Streptococcus pneumoniae [13]) [µg/mL]	MIC (Streptococcus pyogenes [14]) [µg/mL]	MIC (Streptococcus pyogenes [15]) [µg/mL]	MIC (Streptococcus pyogenes [16]) [µg/mL]	MIC (Streptococcus pyogenes [17]) [µg/mL]
CC[C@H]1OC(=O)[C@H](C)C(=O)[C@H](C)[C@@H](O[C@@H]2O[C@H](C)C[C@H](N(C)C)[C@H]2O)[C@](C)(OC)C[C@@H](C)/C(=N\OC/C=C/c2cccc(OC)c2)[C@H](C)[C@@H](O)[C@]1(C)O	64 (≈ 85.5 µM)	2 (≈ 2.67 µM)	128 (≈ 171 µM)	128 (≈ 171 µM)	2 (≈ 2.67 µM)	2 (≈ 2.67 µM)	2 (≈ 2.67 µM)	2 (≈ 2.67 µM)	1 (≈ 1.34 µM)	1 (≈ 1.34 µM)	64 (≈ 85.5 µM)	0.25 (≈ 0.334 µM)	0.25 (≈ 0.334 µM)	1 (≈ 1.34 µM)	0.25 (≈ 0.334 µM)	1 (≈ 1.34 µM)	1 (≈ 1.34 µM)
CC[C@H]1OC(=O)[C@H](C)C(=O)[C@H](C)[C@@H](O[C@@H]2O[C@H](C)C[C@H](N(C)C)[C@H]2O)[C@](C)(OC)C[C@@H](C)/C(=N\OC/C=C/c2ccc(OC)c(OC)c2)[C@H](C)[C@@H](O)[C@]1(C)O	32 (≈ 41.1 µM)	1 (≈ 1.28 µM)	128 (≈ 164 µM)	128 (≈ 164 µM)	1 (≈ 1.28 µM)	0.5 (≈ 0.642 µM)	1 (≈ 1.28 µM)	1 (≈ 1.28 µM)	0.25 (≈ 0.321 µM)	0.5 (≈ 0.642 µM)	0.5 (≈ 0.642 µM)	0.06 (≈ 0.077 µM)	0.06 (≈ 0.077 µM)	0.25 (≈ 0.321 µM)	0.06 (≈ 0.077 µM)	0.25 (≈ 0.321 µM)	0.25 (≈ 0.321 µM)
CC[C@H]1OC(=O)[C@H](C)C(=O)[C@H](C)[C@@H](O[C@@H]2O[C@H](C)C[C@H](N(C)C)[C@H]2O)[C@](C)(OC)C[C@@H](C)/C(=N\OC/C=C/c2cccnc2)[C@H](C)[C@@H](O)[C@]1(C)O	64 (≈ 88.9 µM)	0.5 (≈ 0.695 µM)	128 (≈ 178 µM)	128 (≈ 178 µM)	0.5 (≈ 0.695 µM)	0.25 (≈ 0.347 µM)	0.25 (≈ 0.347 µM)	0.25 (≈ 0.347 µM)	0.125 (≈ 0.174 µM)	0.25 (≈ 0.347 µM)	0.06 (≈ 0.0833 µM)	0.06 (≈ 0.0833 µM)	0.06 (≈ 0.0833 µM)	0.25 (≈ 0.347 µM)	0.06 (≈ 0.0833 µM)	0.06 (≈ 0.0833 µM)	0.06 (≈ 0.0833 µM)
CC[C@H]1OC(=O)[C@H](C)C(=O)[C@H](C)[C@@H](O[C@@H]2O[C@H](C)C[C@H](N(C)C)[C@H]2O)[C@](C)(OC)C[C@@H](C)/C(=N\OC/C=C/c2cncc3ccccc23)[C@H](C)[C@@H](O)[C@]1(C)O	32 (≈ 41.6 µM)	1 (≈ 1.3 µM)	128 (≈ 166 µM)	128 (≈ 166 µM)	0.5 (≈ 0.649 µM)	1 (≈ 1.3 µM)	0.5 (≈ 0.649 µM)	0.5 (≈ 0.649 µM)	0.25 (≈ 0.325 µM)	0.5 (≈ 0.649 µM)	1 (≈ 1.3 µM)	0.25 (≈ 0.325 µM)	0.25 (≈ 0.325 µM)	0.25 (≈ 0.325 µM)	0.06 (≈ 0.0779 µM)	0.25 (≈ 0.325 µM)	0.25 (≈ 0.325 µM)
CC[C@H]1OC(=O)[C@H](C)C(=O)[C@H](C)[C@@H](O[C@@H]2O[C@H](C)C[C@H](N(C)C)[C@H]2O)[C@](C)(OC)C[C@@H](C)/C(=N\OC/C=C/c2cncnc2)[C@H](C)[C@@H](O)[C@]1(C)O	128 (≈ 178 µM)	0.5 (≈ 0.694 µM)	128 (≈ 178 µM)	128 (≈ 178 µM)	0.5 (≈ 0.694 µM)	0.5 (≈ 0.694 µM)	0.5 (≈ 0.694 µM)	0.5 (≈ 0.694 µM)	0.25 (≈ 0.347 µM)	0.5 (≈ 0.694 µM)	1 (≈ 1.39 µM)	0.125 (≈ 0.173 µM)	0.125 (≈ 0.173 µM)	0.25 (≈ 0.347 µM)	0.06 (≈ 0.0832 µM)	0.25 (≈ 0.347 µM)	0.25 (≈ 0.347 µM)
CC[C@H]1OC(=O)[C@H](C)C(=O)[C@H](C)[C@@H](O[C@@H]2O[C@H](C)C[C@H](N(C)C)[C@H]2O)[C@](C)(OC)C[C@@H](C)/C(=N\OC/C=C/c2ccc(OC)cc2)[C@H](C)[C@@H](O)[C@]1(C)O	64 (≈ 85.5 µM)	2 (≈ 2.67 µM)	128 (≈ 171 µM)	126 (≈ 168 µM)	2 (≈ 2.67 µM)	2 (≈ 2.67 µM)	1 (≈ 1.34 µM)	1 (≈ 1.34 µM)	0.5 (≈ 0.668 µM)	0.5 (≈ 0.668 µM)	0.5 (≈ 0.668 µM)	0.25 (≈ 0.334 µM)	0.25 (≈ 0.334 µM)	0.5 (≈ 0.668 µM)	0.25 (≈ 0.334 µM)	0.5 (≈ 0.668 µM)	0.5 (≈ 0.668 µM)
